The target of data set [1] is 72 kDa type IV collagenase (Homo sapiens) (UniProt P08253). Kind of data set: Inhibition of human MMP2 (Tyr110 to Asp452 residues) expressed in yeast at 50 to 100 uM using Mca-Pro-LeuGly-Leu-Dpa-Ala-Arg-NH2.AcOH as substrate preincubated for 30 mins followed by substrate addition measured after 20 mins by fluorescence assay relative to control. The method, boiled down: (§1)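 Human recombinant MMP-2 (1.16 U/well) or MMP-12 (0.007 U/well) in 50 mM HEPES, 10 mM CaCl2, 0.05% Brij-35, pH 7.5. Enzyme and inhibitor pre-incubated 30 min at 37 °C, then OmniMMP fluorogenic substrate (4 μM) added. Fluorescence rise followed 20 min at ex/em 320/400 nm. Activity relative to no-inhibitor wells, with 200 μM NSA as 0%. Run in triplicate.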
Chain of 72 kDa type IV collagenase (Homo sapiens) (P08253 110-660 limits assumed): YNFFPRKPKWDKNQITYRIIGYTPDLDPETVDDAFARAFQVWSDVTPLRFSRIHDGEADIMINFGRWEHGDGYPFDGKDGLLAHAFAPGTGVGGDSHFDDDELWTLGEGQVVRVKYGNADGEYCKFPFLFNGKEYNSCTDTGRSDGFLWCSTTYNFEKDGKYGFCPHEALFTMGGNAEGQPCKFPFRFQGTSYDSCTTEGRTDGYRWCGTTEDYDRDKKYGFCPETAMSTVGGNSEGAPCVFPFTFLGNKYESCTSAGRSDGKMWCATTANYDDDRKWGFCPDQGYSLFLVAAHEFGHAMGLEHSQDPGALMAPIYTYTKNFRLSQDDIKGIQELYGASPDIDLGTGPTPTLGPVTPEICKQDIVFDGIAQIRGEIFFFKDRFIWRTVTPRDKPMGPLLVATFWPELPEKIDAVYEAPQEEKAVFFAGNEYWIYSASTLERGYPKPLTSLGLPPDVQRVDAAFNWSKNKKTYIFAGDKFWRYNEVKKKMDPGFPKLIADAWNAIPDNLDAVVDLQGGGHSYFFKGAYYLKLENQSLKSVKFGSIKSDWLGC

In data set [2] the target is Metallo-beta-lactamase type 2 (Klebsiella pneumoniae) (UniProt C7C422). The data set can be described thus: Inhibition of NDM1 in Klebsiella pneumoniae isolate Cm1.62 assessed as potentiation of imipenem-induced antibacterial activity by measuring imipenem MIC at 100 mg/L after 18 to 20 hrs by broth microdilution assay (reference value: 16 mg/L). (In general: Dilution methods test growth across graded concentrations, often in twofold steps.)
Chain of Metallo-beta-lactamase type 2 (Klebsiella pneumoniae) (C7C422 whole entry, the tested form may be a part): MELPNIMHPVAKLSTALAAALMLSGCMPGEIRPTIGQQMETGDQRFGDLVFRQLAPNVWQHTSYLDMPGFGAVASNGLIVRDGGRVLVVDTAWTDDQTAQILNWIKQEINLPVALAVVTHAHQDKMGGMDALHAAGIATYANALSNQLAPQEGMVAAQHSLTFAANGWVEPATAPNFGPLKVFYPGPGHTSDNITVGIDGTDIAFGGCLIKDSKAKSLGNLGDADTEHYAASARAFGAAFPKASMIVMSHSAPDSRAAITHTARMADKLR

Data set [3] deals with Escherichia coli. Kind of data set: Effect on growth of Escherichia coli isolate Ah8.74 at 100 mg/L after 18 to 20 hrs by broth microdilution assay. The method, boiled down:
(§2)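 Mueller-Hinton broth microdilution per CLSI, triplicate. blaNDM-1 clinical isolates grown from OD600 0.1 to 0.224 (~1–2 × 10^8 CFU/mL), diluted 3 μL into 4997 μL MH, and 100 μL added to 100 μL of compound (100 mg/L) alone. Incubated 37 °C for 18–20 h, then scored for growth.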

Data set [4] deals with Klebsiella pneumoniae. The data set can be described thus: Effect on growth of Klebsiella pneumoniae isolate Pd1.48 at 100 mg/L after 18 to 20 hrs by broth microdilution assay. The method, boiled down: as §2
Data set [5] concerns Escherichia coli. The data set can be described thus: Inhibition of NDM1 in Escherichia coli isolate Ch8.68 assessed as potentiation of imipenem-induced antibacterial activity by measuring imipenem MIC at 100 mg/L after 18 to 20 hrs by broth microdilution assay (reference value: 16 mg/L).
Data set [6] relates to Escherichia coli. Kind of data set: Effect on growth of Escherichia coli isolate Ch8.72 at 100 mg/L after 18 to 20 hrs by broth microdilution assay. The method, boiled down:
as §2

Data set [7] relates to Escherichia coli. Kind of data set: Inhibition of NDM1 in Escherichia coli isolate Ah8.75 assessed as potentiation of imipenem-induced antibacterial activity by measuring imipenem MIC at 100 mg/L after 18 to 20 hrs by broth microdilution assay (reference value: 16 mg/L).
The target of data set [8] is Metallo-beta-lactamase type 2 (Klebsiella pneumoniae) (UniProt C7C422). The data set can be described thus: Inhibition of NDM1 in Klebsiella pneumoniae isolate Cm1.63 assessed as potentiation of imipenem-induced antibacterial activity by measuring imipenem MIC at 100 mg/L after 18 to 20 hrs by broth microdilution assay (reference value: 8 mg/L).
Data set [9] deals with Escherichia coli. Kind of data set: Effect on growth of Escherichia coli isolate Ch8.69 at 100 mg/L after 18 to 20 hrs by broth microdilution assay. The essentials: as §2
Data set [10] concerns the target Metallo-beta-lactamase type 2 (Klebsiella pneumoniae) (UniProt C7C422). Kind of data set: Inhibition of NDM1 in Klebsiella pneumoniae isolate Pd1.49 assessed as potentiation of imipenem-induced antibacterial activity by measuring imipenem MIC at 100 mg/L after 18 to 20 hrs by broth microdilution assay (reference value: 4 mg/L).
The test system of data set [11] is histone deacetylase 1/6 (Homo sapiens). The data set can be described thus: Selectivity ratio of compound effect for inhibition of bacterial MBP-fused NDM1 expressed in Escherichia coli BL21(DE3) to compound effect for inhibition of human histone deacetylases HDAC-1/HDAC-6.
Data set [12] concerns Klebsiella pneumoniae. The data set can be described thus: Effect on growth of Klebsiella pneumoniae isolate Pd1.54 at 100 mg/L after 18 to 20 hrs by broth microdilution assay. The essentials:
as §2

In data set [13] the test system is Klebsiella pneumoniae. The data set can be described thus: Effect on growth of Klebsiella pneumoniae isolate Cm1.63 at 100 mg/L after 18 to 20 hrs by broth microdilution assay. The method, boiled down:
as §2

Data set [14] deals with Metallo-beta-lactamase type 2 (Klebsiella pneumoniae) (UniProt C7C422). The data set can be described thus: Inhibition of NDM1 in Klebsiella pneumoniae isolate Pd1.53 assessed as potentiation of imipenem-induced antibacterial activity by measuring imipenem MIC at 100 mg/L after 18 to 20 hrs by broth microdilution assay (reference value: 8 mg/L).
Data set [15] in a line: Selectivity ratio of compound effect for inhibition of bacterial MBP-fused NDM1 expressed in Escherichia coli BL21(DE3) to compound effect for inhibition of human MMP12 (Phe99 to Leu271 residues) expressed in Escherichia coli.
The test system of data set [16] is Escherichia coli. The data set can be described thus: Effect on growth of Escherichia coli isolate Ah8.73 at 100 mg/L after 18 to 20 hrs by broth microdilution assay. The method, boiled down: as §2
Data set [17] in a line: Inhibition of bacterial MBP-fused NDM1 expressed in Escherichia coli BL21(DE3) ausing chromacef as substrate preincubated for 20 mins followed by substrate addition measured after 0.3 mins. More on the design: species or system Bacteria. The essentials: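 Preincubated 20 min, then 3 μM substrate (~3×KM) added. A442 followed ~0.3 min at 25 °C. Activity scaled to uninhibited (100%) and no-enzyme (0%) controls, fitted to a Hill-type equation.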

The target in data set [18] is Macrophage metalloelastase (Homo sapiens) (UniProt P39900). Kind of data set: Inhibition of human MMP12 (Phe99 to Leu271 residues) expressed in Escherichia coli at 50 to 100 uM using Mca-Pro-LeuGly-Leu-Dpa-Ala-Arg-NH2.AcOH as substrate preincubated for 30 mins followed by substrate addition measured after 20 mins by fluorescence assay relative to control. The method, boiled down:
as §1

Data set [19] has as its system Escherichia coli. Kind of data set: Inhibition of NDM1 in Escherichia coli isolate Ch8.72 assessed as potentiation of imipenem-induced antibacterial activity by measuring imipenem MIC at 100 mg/L after 18 to 20 hrs by broth microdilution assay (reference value: 16 mg/L).
The subject of a further data set is Bacteria. The data set can be described thus: Inhibition of bacterial MBP-fused NDM1 expressed in Escherichia coli BL21(DE3) ausing fluorocillin as substrate preincubated for 20 mins followed by substrate addition measured at 1 sec time interval for 25 mins in presence of ZnSO4 by fluorescence assay.
The target of data set [20] is Macrophage metalloelastase (Homo sapiens) (UniProt P39900). The data set can be described thus: Inhibition of human MMP12 (Phe99 to Leu271 residues) expressed in Escherichia coli at 10 uM using Mca-Pro-LeuGly-Leu-Dpa-Ala-Arg-NH2.AcOH as substrate preincubated for 30 mins followed by substrate addition measured after 20 mins by fluorescence assay relative to control. The method, boiled down: as §1
Chain of Macrophage metalloelastase (Homo sapiens) (P39900 106-470 limits assumed): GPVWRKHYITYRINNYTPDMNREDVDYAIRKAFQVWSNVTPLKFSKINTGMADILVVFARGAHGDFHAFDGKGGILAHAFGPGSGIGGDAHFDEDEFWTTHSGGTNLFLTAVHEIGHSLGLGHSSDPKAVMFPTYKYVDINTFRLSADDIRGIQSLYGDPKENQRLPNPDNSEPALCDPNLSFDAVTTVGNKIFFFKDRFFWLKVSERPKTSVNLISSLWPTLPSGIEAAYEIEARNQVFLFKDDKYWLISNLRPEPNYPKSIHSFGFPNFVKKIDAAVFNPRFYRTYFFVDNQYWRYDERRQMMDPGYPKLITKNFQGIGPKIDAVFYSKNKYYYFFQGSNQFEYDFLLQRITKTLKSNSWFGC

Another data set deals with HEK293. Kind of data set: Cytotoxicity against HEK293 cells assessed as reduction in cell viability up to 400 uM after 4 to 24 hrs by Cell-titer blue reagent based spectrophotometric assay. Particulars: human. The method, boiled down:
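HEK293 cells seeded at 10,000/well 12 h before treatment. Exposed to compound or DMSO vehicle for 4 or 24 h in DMEM with 10% serum and penicillin-streptomycin, n=6 per treatment per time point. Cell-Titer Blue added for 1 h, fluorescence read at 536ex/595em. Viability relative to vehicle (=1.0); ANOVA with Tukey post-hoc.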

The source made the active and inactive calls. The rule behind the calls is not given here.

The values that follow come from ChEMBL document CHEMBL4017500 (J Med Chem, 2017).

Usually inhibition stands for the relative decrease from the control value, in per cent. Usually IC50 stands for the concentration at which inhibition is half-maximal. Higher therefore signals weaker potency.

Take `Nc1cccc(-c2cc(C(=O)O)nc(C(=O)O)c2)c1`: the inhibition in [1] is less than 50%; in [18], less than 50%; in data set [20], 48%. Further, the MIC in data set [2] turned out to be 1 µg/mL; in the data set on Escherichia coli [5] it was 1 µg/mL; with Escherichia coli [7] it was 0.5 µg/mL; in data set [8], 1 µg/mL; in [10], 1 µg/mL; in data set [14] it was 0.5 µg/mL. Further, the MIC in the data set on Escherichia coli [19] came to 0.5 µg/mL. Besides, the Activity result in the data set on Escherichia coli [3], in the data set with Klebsiella pneumoniae [4], in the data set on Escherichia coli [6], in the data set on Escherichia coli [9], with Klebsiella pneumoniae [12] and in the data set with Klebsiella pneumoniae [13] was “Non-Toxic” in each case. Also, the Activity result with Escherichia coli [16] and in the data set with HEK293 was “Non-Toxic” each time. The values for the Selectivity ratio in [11] and in [15] were 500 to 1000 and 100 to 1000, respectively. In data set [17], this molecule yielded an IC50 of 0.32 µM. Also, in the data set on Bacteria, the inhibition result was “Active”.
